Assay results published in publication PMC7583637 (Bioconjugate Chemistry, 2020).
Where a SMILES comes first, the peptide text is derived from it. [ ]: non-standard residue; d: D form. Dip = N[C@H](C(=O)O)C(c1ccccc1)c1ccccc1; Chg = N[C@H](C(=O)O)C1CCCCC1; NMeA = CN[C@@H](C)C(=O)O

How the values were obtained:
A549 cells [1] = experiment: AlamarBlue viability assay after lipofection of SMC-PSO conjugates; assay type: cell-based, human; conditions: 100 nM, Lipofectamine LTX, 48 h, no TRAIL; for Loss of viability: relative to medium control
How it was run: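 A549 cells in DMEM with 10% FCS and 4 mM glutamine (37 °C, 5% CO2) were seeded at 5 × 10³ cells/well and grown 24 h to ~70% confluency. Conjugate in OptiMEM was complexed with PLUS Reagent, then Lipofectamine LTX (20 min, RT), and added at 100 nM final in antibiotic-free medium. After 48 h, cells were PBS-washed and given alamarBlue (1:10 in PBS) for 2 h at 37 °C. Fluorescence was read at 531/590 nm relative to medium control.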

c-FLIP mRNA = experiment: RT-qPCR of c-FLIP mRNA expression; assay type: cell-based, human; conditions: 300 nM, Lipofectamine LTX, 24 h; for Reduction of c-FLIP mRNA levels: A549, relative to reference genes, ΔΔCq, n = 3; for Effect on c-FLIP mRNA levels: A549
c-FLIP = conditions: 2′-MOE-RNA/DNA gapmer PSOs; cited from earlier work
XIAP L-Bir2-Bir3 = XIAP L-Bir2-Bir3 (Homo sapiens, UniProt P98170); experiment: Competitive fluorescence polarization binding assay with Smac-1F probe
A549 cells [2] = experiment: AlamarBlue viability assay, PNA-CPP and SMC-PNA-CPP conjugates or chloroquine; assay type: cell-based, human; conditions: control experiments, Figure S7A
Caspase 3 and 7 activity = experiment: Caspase 3/7 assay; assay type: cell-based, human; conditions: 200 nM conjugate, 2 ng/mL SuperKillerTRAIL, 24 h, DEVD-AFC
How it was run: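 A549 cells were seeded in 6-well plates 24 h ahead and lipofected to a final 200 nM with 2 ng/mL SuperKillerTRAIL. After 24 h, cells were harvested and lysed (HEPES/NaCl/EDTA/1% Triton X-100, pH 7.5; 20 min on ice with sonication), and protein was measured by BCA. 35 μg protein was mixed with 2× buffer (HEPES, 20 mM DTT, 20% glycerol, pH 7.5) containing 50 μM DEVD-AFC, 2 h at 37 °C in the dark. […] versus medium-treated control; SD shown.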

A549 cells [3] = conditions: read-out: IC50, toxicity to A549 cells; cited from earlier work

XIAP L-Bir2-Bir3, sequence (P98170 120-356): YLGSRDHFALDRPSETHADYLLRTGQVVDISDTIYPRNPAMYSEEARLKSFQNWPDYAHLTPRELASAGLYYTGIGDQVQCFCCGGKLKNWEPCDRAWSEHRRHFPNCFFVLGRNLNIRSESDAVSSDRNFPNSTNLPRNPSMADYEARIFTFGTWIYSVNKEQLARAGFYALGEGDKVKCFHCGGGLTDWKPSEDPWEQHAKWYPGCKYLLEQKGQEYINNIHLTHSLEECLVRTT

In the case of “5'-ACTTGTCCCTGCTCCTTGAA-3' (full phosphorothioate, further chemistry not given here) [ISIS 23296, reference compound]”, the Loss of viability (A549 cells [1]) is listed as “ca. 30%”, the “Reduction of c-FLIP mRNA levels” value (c-FLIP mRNA) is listed as “up to 50%” and the “Knockdown reported in original publication” value (c-FLIP) is listed as 70%.

With “5'-AGTTCTCTCTGCCCCTAGAT-3' (phosphorothioate, further chemistry not given here) [unconjugated, scrambled PSO, reference compound]” the “Effect on viability” value (A549 cells [1]) was “some decrease in viability” and the “Effect on c-FLIP mRNA levels” value (c-FLIP mRNA) was “significant upregulation of c-FLIP levels”.

In the case of `CN[C@@H](C)C(=O)N[C@H](C(=O)N1CCC[C@H]1C(=O)N[C@H](C(=O)NCC(N)=O)C(c1ccccc1)c1ccccc1)C1CCCCC1` [SMC, H-MeAla-Chg-Pro-Dip-Gly-NH2] (H-[NMeA][Chg]P[Dip]G-NH2), the IC50 (XIAP L-Bir2-Bir3) is reported as 4.6 µM.

For `CCN(CC)CCCC(C)Nc1ccnc2cc(Cl)ccc12` (centres unmarked) [chloroquine], the “Concentration up to which viability of A549 cells is not affected” value (A549 cells [2]) was “up to 200 μM”.

With “Ac-Gly-Lys(N3-DBCO-ACTTGTCCCTGCTCCTTGAA)-Dap(AcS-Chg-Pro-Dip)-NH2 [AcSMC-PSO1]” the Loss of viability (A549 cells [1]) was “ca. 30%”.

Work on “Ac-Gly-Lys(N3-DBCO-ACTTGTCCCTGCTCCTTGAA)-Dap(MeA-Chg-Pro-Dip)-NH2 [SMC-PSO1]” yielded a Loss of viability (A549 cells [1]) of 40%.

In the case of “Ac-Gly-Lys(N3-DBCO-AGTTCTCTCTGCCCCTAGAT)-Dap(AcS-Chg-Pro-Dip)-NH2 [AcSMC-scrPSO1]”, the “Effect on viability” value (A549 cells [1]) is reported as “some decrease in viability”.

For “Ac-Gly-Lys(N3-DBCO-AGTTCTCTCTGCCCCTAGAT)-Dap(MeA-Chg-Pro-Dip)-NH2 [SMC-scrPSO1]”, the Loss of viability (A549 cells [1]) was “ca. 30%”.

In the case of “AcS-Chg-Pro-Dip-Gly-Gly-Lys(N3-DBCO-ACTTGTCCCTGCTCCTTGAA)-Dap(AcS-Chg-Pro-Dip)-NH2 [(AcSMC)2-PSO1]”, the “Reduction of c-FLIP mRNA levels” value (c-FLIP mRNA) is reported as “around 40%”.

In the case of “AcS-Chg-Pro-Dip-Gly-Gly-Lys(N3-DBCO-AGTTCTCTCTGCCCCTAGAT)-Dap(AcS-Chg-Pro-Dip)-NH2 [(AcSMC)2-scrPSO1]”, the “Effect on c-FLIP mRNA levels” value (c-FLIP mRNA) is reported as “upregulation of c-FLICE did not occur”.

For “MeA-Chg-Pro-Dip-Gly-Gly-Lys(N3-DBCO-ACTTGTCCCTGCTCCTTGAA)-Dap(MeA-Chg-Pro-Dip)-NH2 [(SMC)2-PSO1]”, the Loss of viability (A549 cells [1]) was 50–60%, the “Increase of caspase 3/7 activity over background” value (Caspase 3 and 7 activity) was ~40 fold and the “Reduction of c-FLIP mRNA levels” value (c-FLIP mRNA) was “around 40%”.

With “MeA-Chg-Pro-Dip-Gly-Gly-Lys(N3-DBCO-AGTTCTCTCTGCCCCTAGAT)-Dap(MeA-Chg-Pro-Dip)-NH2 [(SMC)2-scrPSO1]” the “Effect on c-FLIP mRNA levels” value (c-FLIP mRNA) was “upregulation of c-FLICE did not occur”.

For Penetratin, the IC50 (A549 cells [3]) is given as 60.8 µM.

For Transportan, the IC50 (A549 cells [3]) is given as 2.5 µM.

For octaarginine, the IC50 (A549 cells [3]) is given as > 1000 µM.
